From ChEMBL document CHEMBL1152757, “Stereoselective synthesis and biological evaluation of syn-1-amino-3-[18F]fluorocyclobutyl-1-carboxylic acid as a potential positron emission tomography brain tumor imaging agent” (Bioorg Med Chem, 2009) come the findings set out here.

Each structure is given as a SMILES string.

What all share (assay type): ADME, cell-based
Common to all, as to conditions: 0.5 h

The test system of data set [1] is 9L. Briefly: Drug uptake in rat 9L cells assessed as intracellular accumulation after 30 mins measured per 5 x 10^5 cells by gamma-counter. Summed up:
(§1)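 9L cells were grown in DMEM with 10% FCS and penicillin/streptomycin, then trypsinized and washed twice in HBSS. About 5 × 10^5 cells received 5 µCi tracer in amino acid-free HBSS for 30 min at 37 °C, without or with 10 mM BCH (L-type inhibitor). Cells were centrifuged and rinsed twice with ice-cold HBSS, then gamma-counted with decay correction. Uptake expressed as % of standard per 5 × 10^5 cells. Triplicates, 1-way ANOVA.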

For data set [2], the system named is 9L. Briefly: Drug uptake in rat 9L cells assessed as intracellular accumulation after 30 mins measured per 5 x 10^5 cells by gamma-counter in presence of 2-aminobicyclo[2.2.1]-heptane-2-carboxylic acid. Summed up: as §1
The subject of data set [3] is 9L. Put plainly: Drug uptake in rat 9L cells assessed as intracellular accumulation after 30 mins measured per 5 x 10^5 cells by gamma-counter in presence of alanine-cysteine-serine. A digest of the protocol: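 9L rat gliosarcoma cells were grown in DMEM with 10% fetal calf serum and penicillin/streptomycin at 37 °C under 5% CO2, trypsinized and washed in HBSS. About 5 × 10^5 cells were incubated with 5 µCi tracer in amino-acid-free HBSS with 10 mM ACS (equimolar Ala/Cys/Ser) for 30 min at 37 °C, run in triplicate. Cells were centrifuged and rinsed twice with ice-cold HBSS, then gamma counted with decay correction. Results are % of standard per 5 × 10^5 cells.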

With `N[C@]1(C(=O)O)C[C@@H]([18F])C1` [FLUCICLOVINE F18], the figures for the Drug uptake in the data set on 9L [1], in the data set with 9L [2] and with 9L [3] were 12.3 %ID, 2.9 %ID and 0.18 %ID, respectively.
